Assay [1] relates to Rattus norvegicus. The assay is described as follows: The glycemia values 30 minutes after glucose administration to streptozotocin rats. Format: functional. Put shortly: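 Male Wistar rats (3-month, ~250 g) made diabetic with streptozotocin 35 mg/kg iv in citrate buffer; used 2 weeks later if basal glycemia was 7–10 mM. Single ip dose of 100 µmol/kg (hydrochloride salt), then iv glucose 0.5 g/kg under pentobarbital. Plasma glucose was read by analyzer at 30 min and expressed as % variation versus untreated STZ rats.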

Assay [2] relates to Rattus norvegicus. The assay is described as follows: The rate of glucose disappearance between 5 and 30 minutes after glucose administration. Format: functional, organism-based. Put shortly:
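In the intravenous glucose tolerance test (0.5 g/kg, saphenous vein, pentobarbital anesthesia), STZ-diabetic male Wistar rats had received a single 100 µmol/kg ip dose beforehand. Plasma glucose was sampled from the tail at 5–30 min. The glucose disappearance rate K was computed over 5–30 min and expressed as % variation versus untreated STZ rats.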

The subject of assay [3] is Rattus norvegicus. The assay is described as follows: The incremental plasma insulin values over 30 minutes after glucose administration. Type of assay: functional. Put shortly:
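Moderately diabetic STZ Wistar rats were given 100 µmol/kg ip once, then 0.5 g/kg iv glucose under pentobarbital. Tail-vein plasma from 0–30 min was stored at −20 °C, and insulin was measured by radioimmunoassay (lower limit 19.5 pmol/L). The incremental insulin over baseline was integrated over 30 min and expressed as % variation versus untreated STZ rats.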

In assay [4] the test system is Rattus norvegicus. The assay is described as follows: The incremental glycemia values after glucose administration (0.5 g/kg iv), to rats treated with streptozotocin (35 mg/kg iv). Type of assay: functional. In short, it runs like this: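 STZ (35 mg/kg iv) male Wistar rats were selected after 2 weeks with basal glycemia 7–10 mM and […]. They received 100 µmol/kg ip once before an iv glucose load. Tail blood was taken at 0, 5, 10, 15, 20 and 30 min. The glucose increment over baseline was integrated over 30 min and normalized as (treated−untreated STZ)/(untreated STZ−nondiabetic control)×100.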

The compound `COc1cccc(CN2CCN(C)CC2C2=NCCN2)c1` (stereo not drawn) registered a G30 with Rattus norvegicus [1] of 68%. Moreover, the K in the assay with Rattus norvegicus [2] came to 57%. Also, the “Delta I” value in the assay on Rattus norvegicus [3] was 88%. Also, the “Delta G” value with Rattus norvegicus [4] is 23%.

Turning to `CC(C)CN1CCN(Cc2ccc(Cl)cc2Cl)C(C2=NCCN2)C1` (stereo not drawn), in the assay with Rattus norvegicus [1], the G30 was determined as 95%. Further, in the assay on Rattus norvegicus [2], the K came out at 119%. The “Delta I” value with Rattus norvegicus [3] was 623%. Further, the “Delta G” value in the assay on Rattus norvegicus [4] is reported as 110%.

Consider `Cc1ccccc1CN1CCN(C)CC1C1=NCCN1` (stereo not drawn), for which, in the assay on Rattus norvegicus [1], the G30 was 48%. The same compound came in with a K in the assay on Rattus norvegicus [2] of 81%. Moreover, the “Delta G” value in the assay with Rattus norvegicus [4] was 24%.

`CC(C)N1CCN(Cc2ccccc2Cl)C(C2=NCCN2)C1` (stereo not drawn) returned a G30 in the assay on Rattus norvegicus [1] of 83%. Further, the K in the assay on Rattus norvegicus [2] was found to be 44%. In addition, the “Delta G” value with Rattus norvegicus [4] is 84%.

For the compound `CCN1CCN(Cc2ccccc2Cl)C(C2=NCCN2)C1` (stereo not drawn), in the assay on Rattus norvegicus [1], the G30 amounted to 38%. In the assay with Rattus norvegicus [2], this compound displayed a K of 34%. For the same compound, the “Delta G” value in the assay with Rattus norvegicus [4] was found to be 108%.

Consider `CCCN1CCN(Cc2ccc(Cl)cc2Cl)C(C2=NCCN2)C1` (stereo not drawn), for which the G30 in the assay with Rattus norvegicus [1] was 80%. In the assay on Rattus norvegicus [2], this compound had a K of 104%. The “Delta G” value in the assay with Rattus norvegicus [4] was 24%.

Compound `CN1CCN(Cc2cccc(Cl)c2Cl)C(C2=NCCN2)C1` (stereo not drawn) gave a G30 with Rattus norvegicus [1] of 36%. Besides, in the assay with Rattus norvegicus [2], the K turned out to be 53%. In the assay with Rattus norvegicus [4], the “Delta G” value came out at 0%.

In the assay on Rattus norvegicus [1], `CN1CCN(Cc2cccc(Cl)c2)C(C2=NCCN2)C1` (stereo not drawn) gave a G30 of 23%. In the assay on Rattus norvegicus [2], this compound had a K of 39%. Moreover, the “Delta G” value in the assay on Rattus norvegicus [4] was determined as 0%.

In the assay on Rattus norvegicus [1], `CCCN1CCN(Cc2ccccc2Cl)C(C2=NCCN2)C1` (stereo not drawn) returned a G30 of 17%. In addition, in the assay with Rattus norvegicus [2], the K worked out at 37%. Further, in the assay with Rattus norvegicus [3], the “Delta I” value is 25%. In the assay with Rattus norvegicus [4], the “Delta G” value came out at 0%.

In turn, `c1ccc(CN2CCN(Cc3ccccc3)C(C3=NCCN3)C2)cc1` (stereo not drawn) registered a G30 in the assay with Rattus norvegicus [1] of 33%. Besides, the K in the assay on Rattus norvegicus [2] is 43%. The “Delta G” value in the assay on Rattus norvegicus [4] is reported as 0%.

`c1ccc(C(CC2=NCCN2)c2ccccn2)cc1` (stereo not drawn) [MIDAGLIZOLE] displayed a G30 in the assay with Rattus norvegicus [1] of 121%. Moreover, in the assay with Rattus norvegicus [4], the “Delta G” value came out at 32%.

In the assay with Rattus norvegicus [1], `Clc1ccccc1CN1CCN(Cc2ccccc2Cl)C(C2=NCCN2)C1` (stereo not drawn) registered a G30 of 0%. In addition, in the assay with Rattus norvegicus [2], the K amounted to 36%. Moreover, the “Delta G” value in the assay with Rattus norvegicus [4] is 0%.

Consider `CN1CCN(Cc2ccc(Cl)cc2Cl)CC1C1=NCCN1` (stereo not drawn), for which the G30 in the assay with Rattus norvegicus [1] came to 102%. The K in the assay with Rattus norvegicus [2] came out at 152%. Moreover, the “Delta G” value in the assay on Rattus norvegicus [4] amounted to 34%.

Consider `Clc1ccc(CN2CCN(Cc3ccc(Cl)cc3Cl)C(C3=NCCN3)C2)c(Cl)c1` (stereo not drawn), for which the G30 with Rattus norvegicus [1] was 18%. In the assay with Rattus norvegicus [2], the K stood at 22%. The “Delta G” value in the assay on Rattus norvegicus [4] was 0%.

`CN1CCN(Cc2ccc(F)cc2F)C(C2=NCCN2)C1` (stereo not drawn) displayed a G30 with Rattus norvegicus [1] of 106%. The compound also displayed a K with Rattus norvegicus [2] of 97%. Further, the “Delta G” value in the assay with Rattus norvegicus [4] is given as 102%.

Compound `c1ccc2c(c1)OCC(C1=NCCN1)O2` (stereo not drawn) [IDAZOXAN] came in with a G30 in the assay with Rattus norvegicus [1] of 48%. Besides, the K in the assay with Rattus norvegicus [2] worked out at 79%. Further, in the assay with Rattus norvegicus [4], the “Delta G” value amounted to 8%.

In the assay with Rattus norvegicus [1], `CN1CCN(Cc2ccccc2Cl)CC1C1=NCCN1` (stereo not drawn) displayed a G30 of 97%. The K with Rattus norvegicus [2] is 148%. Moreover, the “Delta G” value with Rattus norvegicus [4] is listed as 93%.

With `CN1CCN(Cc2ccccc2F)C(C2=NCCN2)C1` (stereo not drawn), the G30 in the assay on Rattus norvegicus [1] worked out at 52%. The compound also yielded a K with Rattus norvegicus [2] of 108%. Further, in the assay with Rattus norvegicus [4], the “Delta G” value is recorded as 72%.

`CN1CCN(Cc2c(Cl)cccc2Cl)C(C2=NCCN2)C1` (stereo not drawn) showed a G30 in the assay with Rattus norvegicus [1] of 59%. Besides, the K in the assay on Rattus norvegicus [2] amounted to 107%. Besides, in the assay with Rattus norvegicus [4], the “Delta G” value was found to be 103%.

Turning to `CN1CCN(Cc2ccc(Cl)cc2)C(C2=NCCN2)C1` (stereo not drawn), in the assay on Rattus norvegicus [1], the G30 amounted to 68%. The compound further yielded a K with Rattus norvegicus [2] of 110%. The “Delta G” value in the assay on Rattus norvegicus [4] was found to be 0%.

Turning to `CCN1CCN(Cc2ccccc2Cl)CC1C1=NCCN1` (stereo not drawn), the G30 with Rattus norvegicus [1] stood at 50%. In the assay with Rattus norvegicus [2], this compound displayed a K of 106%. The “Delta G” value in the assay on Rattus norvegicus [4] is reported as 70%.

`CN1CCN(Cc2ccccc2)C(C2=NCCN2)C1` (stereo not drawn) came in with a G30 with Rattus norvegicus [1] of 23%. The compound also registered a K with Rattus norvegicus [2] of 67%. In the assay with Rattus norvegicus [3], the “Delta I” value turned out to be 16%. Moreover, the “Delta G” value in the assay with Rattus norvegicus [4] is reported as 0%.

On to `CN1CCN(Cc2ccc(Cl)cc2Cl)C(C2=NCCN2)C1` (stereo not drawn), for which the G30 in the assay with Rattus norvegicus [1] is reported as 112%. Moreover, in the assay with Rattus norvegicus [3], the “Delta I” value came out at 221%. The “Delta G” value in the assay with Rattus norvegicus [4] was 105%.

Take `CC(C)N1CCN(Cc2ccccc2Cl)CC1C1=NCCN1` (stereo not drawn): in the assay with Rattus norvegicus [1], the G30 amounted to 96%. In addition, in the assay on Rattus norvegicus [2], the K was determined as 95%. Also, the “Delta G” value with Rattus norvegicus [4] stood at 112%.

On to `CN1CCN(Cc2ccc(Cl)c(Cl)c2)C(C2=NCCN2)C1` (stereo not drawn), for which the G30 in the assay on Rattus norvegicus [1] is given as 47%. The compound further had a K in the assay with Rattus norvegicus [2] of 42%. In the assay on Rattus norvegicus [4], the “Delta G” value turned out to be 36%.

On to `Clc1ccccc1CN1CCNCC1C1=NCCN1` (stereo not drawn), for which the G30 in the assay on Rattus norvegicus [1] is 0%. Besides, the K with Rattus norvegicus [2] worked out at 11%. Besides, the “Delta G” value in the assay with Rattus norvegicus [4] was found to be 0%.

In the assay on Rattus norvegicus [1], `CN1CCN(Cc2cc(Cl)cc(Cl)c2)C(C2=NCCN2)C1` (stereo not drawn) gave a G30 of 70%. In the assay with Rattus norvegicus [2], this compound returned a K of 117%. Further, the “Delta G” value with Rattus norvegicus [4] is reported as 0%.

Take `COc1ccccc1CN1CCN(C)CC1C1=NCCN1` (stereo not drawn): the G30 in the assay with Rattus norvegicus [1] stood at 56%. For the same compound, in the assay with Rattus norvegicus [2], the K is 39%. The “Delta G” value in the assay on Rattus norvegicus [4] amounted to 47%.

On to `CN1CCN(Cc2ccccc2C(F)(F)F)C(C2=NCCN2)C1` (stereo not drawn), for which, in the assay on Rattus norvegicus [1], the G30 was 64%. In the assay on Rattus norvegicus [2], this compound came in with a K of 63%. In addition, in the assay on Rattus norvegicus [4], the “Delta G” value came to 94%.

For `COc1cccc(CN2CCN(C)CC2C2=NCCN2)c1OC` (stereo not drawn), the G30 in the assay on Rattus norvegicus [1] was 58%. Further, the K in the assay on Rattus norvegicus [2] was determined as 55%. Moreover, the “Delta I” value with Rattus norvegicus [3] is recorded as 60%. The “Delta G” value in the assay on Rattus norvegicus [4] worked out at 0%.

`CN1CCN(Cc2ccccc2Cl)C(C2=NCCN2)C1` (stereo not drawn) came in with a G30 in the assay on Rattus norvegicus [1] of 103%. Also, the K in the assay on Rattus norvegicus [2] came to 98%. Moreover, in the assay on Rattus norvegicus [3], the “Delta I” value was found to be 109%. In addition, the “Delta G” value with Rattus norvegicus [4] was found to be 81%.

The record behind these values is ChEMBL document CHEMBL1130236, “Design and synthesis of imidazoline derivatives active on glucose homeostasis in a rat model of type II diabetes. 1. Synthesis and biological activities of N-benzyl-N'-(arylalkyl)-2-(4',5'-dihydro-1'H-imidazol-2'-yl)piperazines ” (1997).
